Legend:
[1] = test system: Mycobacterium tuberculosis; test: Binding affinity to Mycobacterium tuberculosis EthR assessed as change in melting temperature at 20 uM by thermal shift assay
Procedure, shortened: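 Protein unfolding tracked with SYPRO Orange in a real-time PCR instrument. Ligand at 20 μM in EthR buffer (10 mM Tris/HCl, 300 mM NaCl, 0.1 mM EDTA, pH 7.5). Heated 37 to 85 °C at 0.04 °C/s, fluorescence read at Ex/Em 465/510 nm. ΔTm taken as the holo minus apo melting temperature.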

[2] = test system: Mycobacterium tuberculosis; test: Antimicrobial activity against Mycobacterium tuberculosis H37Rv expressing GFP infected in mouse RAW264.7 cells assessed as concentration required to potentiate 0.1 ug/ml […] to inhibit microbial growth by 50% by fluorescence assay; type: functional, organism-based
Procedure, shortened: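 RAW264.7 macrophages infected with H37Rv-GFP at MOI 1:1 for 2 h at 37 °C with shaking. Extracellular bacilli killed with amikacin (20 μM, 1 h). Infected cells added to compound serial dilutions (ten 2-fold) with ethionamide fixed at 0.1 μg/mL, 5 days at 37 °C, 5% CO2. SYTO 60 stained; confocal imaging gives percent infected cells and cell number. Two replicates averaged.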

[3] = Solubility in PBS at pH 7.4 after 24 hrs by LC-MS/MS analysis; type: physicochemical
Procedure, shortened: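 10 mM DMSO stock diluted 1:50 into PBS pH 7.4 or MeOH. Shaken 24 h at room temperature, centrifuged, filtered (0.45 μm), diluted tenfold in MeOH. Analysed by LC-MS/MS (SIM or MRM). Solubility from the PBS/MeOH ratio of mass signal areas.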

[4] = Inhibition of Mycobacterium tuberculosis EthR assessed as inhibition of EthR-DNA interaction after 3 mins by SPR assay
Procedure, shortened: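 106-bp biotinylated ethA/ethR intergenic DNA immobilised on a streptavidin chip (about 75 RU). An irrelevant 113-bp bla fragment in the reference channel; signal taken as the channel difference. Preincubated 5 min at 37 °C, injected at 20 μL/min for 3 min at 25 °C. Response read at end of injection; IC50 from dose-response.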

## CC(C)CCNS(=O)(=O)c1ccc(CCC(C)C)cc1
[1]
  ΔTm: 3.2 °C
[2]
  EC50: 6.3 µM

## Cc1nc(-c2ccc(C(=O)NCCC(F)(F)F)cc2)cs1
[3]
  solubility at 24 h: 14.7 µg/mL
[1]
  ΔTm: 11.2 °C
[2]
  EC50: 0.08 µM
[4]
  IC50: 0.4 µM

## CC(=O)Nc1ccc(-c2ccc(S(=O)(=O)NCCC(C)C)cc2)cc1
[1]
  ΔTm: 2 °C
[2]
  EC50: > 10 µM

## CC(C)CCNS(=O)(=O)c1ccc(-c2cnco2)cc1
[1]
  ΔTm: 1.2 °C
[2]
  EC50: > 10 µM

## Cc1nc(-c2ccc(S(=O)(=O)NCCC(C)C)cc2)cs1
[3]
  solubility at 24 h: 6.6 µg/mL
[1]
  ΔTm: 6.1 °C
[2]
  EC50: 5.7 µM
[4]
  IC50: 4.9 µM

## CC(C)CCNS(=O)(=O)c1ccc(N2CCCC2=O)cc1
[1]
  ΔTm: 0.6 °C
[2]
  EC50: > 10 µM

## Cc1nc(-c2ccc(S(=O)(=O)NCCCC(F)(F)F)cc2)cs1
[1]
  ΔTm: 6.6 °C
[2]
  EC50: > 2.5 µM

## CC(C)CCNS(=O)(=O)c1ccc(-c2ccc(F)cc2)cc1
[1]
  ΔTm: 2.2 °C
[2]
  EC50: > 10 µM

## CCOC(=O)c1ccc(S(=O)(=O)NCCC(C)C)cc1
[1]
  ΔTm: 4.3 °C
[2]
  EC50: 10 µM

## O=C(NCCC(F)(F)F)c1ccc(C#CCNS(=O)(=O)c2ccccc2)cc1
[3]
  solubility at 24 h: 3 µg/mL
[1]
  ΔTm: 4.2 °C
[2]
  EC50: 0.23 µM
[4]
  IC50: 3.9 µM

## COc1ccc(-c2ccc(S(=O)(=O)NCCC(C)C)cc2)cc1
[1]
  ΔTm: 3.7 °C
[2]
  EC50: > 10 µM

## CC(C)CCNS(=O)(=O)c1ccc(-n2cccn2)cc1
[1]
  ΔTm: 1.9 °C
[2]
  EC50: > 10 µM

## C#CCNS(=O)(=O)c1ccc(I)cc1
[3]
  solubility at 24 h: > 200 µM
[1]
  ΔTm: 0.1 °C
[2]
  EC50: > 10 µM
[4]
  IC50: 160 µM

## CC(C)CCNS(=O)(=O)c1ccc(I)cc1
[1]
  ΔTm: 1.9 °C
[2]
  EC50: > 10 µM

## CCCS(=O)(=O)NCc1nc(-c2ccc(C(=O)NCCC(F)(F)F)cc2)cs1
[3]
  solubility at 24 h: 1.3 µg/mL
[1]
  ΔTm: 6.6 °C
[2]
  EC50: 0.32 µM
[4]
  IC50: 0.56 µM

## CCCCOc1ccc(S(=O)(=O)NCCC(C)C)cc1
[1]
  ΔTm: 3.6 °C
[2]
  EC50: > 10 µM

## Cc1nc(-c2ccc(S(=O)(=O)NCCC(F)(F)F)cc2)cs1
[3]
  solubility at 24 h: 14.5 µg/mL
[1]
  ΔTm: 8.5 °C
[2]
  EC50: 0.29 µM
[4]
  IC50: 0.55 µM

## Cc1nc(-c2ccc(S(=O)(=O)NCC(F)(F)F)cc2)cs1
[1]
  ΔTm: 6.3 °C
[2]
  EC50: 7.9 µM

## Cc1nc(-c2ccc(S(=O)(=O)NCCC(C)(C)C)cc2)cs1
[1]
  ΔTm: 2.3 °C
[2]
  EC50: > 20 µM

Source: ChEMBL document CHEMBL3286364, “Ligand efficiency driven design of new inhibitors of Mycobacterium tuberculosis transcriptional repressor EthR using fragment growing, merging, and linking approaches” (J Med Chem, 2014)
